Source: ChEMBL document CHEMBL1131139, “Synthesis and antibacterial activity of ketolides (6-O-methyl-3-oxoerythromycin derivatives): a new class of antibacterials highly potent against macrolide-resistant and -susceptible respiratory pathogens” (1998)
Values after ≈ are worked out from the molar mass of the structure shown.

Columns and labels:
Type in all cases: functional
[1] = system: Staphylococcus aureus; experiment: In vitro inhibitory activity against Staphylococcus aureus (011UC4)
Summary of the method: (§1)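 Two-fold agar dilution on Mueller-Hinton agar (pH 7.4). Inoculum from overnight plate cultures suspended in Mueller-Hinton broth, adjusted to 10^9 CFU/mL, diluted 1:200 and spotted by multipoint inoculator at about 10^4 CFU/spot. Plates incubated 37 °C for 20 h. MIC taken as lowest concentration with no visible growth.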

[2] = system: Streptococcus pyogenes; experiment: In vitro inhibitory activity against Streptococcus pyogenes (02A1UC1); summary of the method: as §1
[3] = system: Haemophilus influenzae; experiment: In vitro inhibitory activity against Haemophilus influenzae (351HT3); summary of the method: as §1
[4] = system: Escherichia coli; experiment: In vitro inhibitory activity against Escherichia coli (250 UC5); summary of the method: as §1
[5] = system: Staphylococcus aureus; experiment: In vitro inhibitory activity against Staphylococcus aureus (EryRi 011GO25i); summary of the method: as §1
[6] = system: Streptococcus pneumoniae; experiment: In vitro inhibitory activity against Streptococcus pneumoniae (EryRi 030SJ5i); summary of the method: as §1
[7] = system: Staphylococcus aureus; experiment: In vitro inhibitory activity against Staphylococcus aureus (EryRc 011CB20); summary of the method: as §1
[8] = system: Staphylococcus epidermidis; experiment: In vitro inhibitory activity against Staphylococcus epidermidis (EryRi 012GO11i); summary of the method: as §1
[9] = system: Streptococcus pneumoniae; experiment: In vitro inhibitory activity against Streptococcus pneumoniae (EryRc 030SJ1); summary of the method: as §1
[10] = system: Streptococcus pneumoniae; experiment: In vitro inhibitory activity against Streptococcus pneumoniae (032UC1); summary of the method: as §1
[11] = system: Haemophilus influenzae; experiment: In vitro inhibitory activity against Haemophilus influenzae (351CB12); summary of the method: as §1

CC[C@H]1OC(=O)[C@H](C)C(=O)[C@H](C)[C@@H](O[C@@H]2O[C@H](C)C[C@H](N(C)C)[C@H]2O)[C@](C)(OC)C[C@@H](C)/C(=N\OCCNCCN2CCCC2)[C@H](C)[C@@H](O)[C@]1(C)O
MIC [1]: 0.3 µg/mL (≈ 0.404 µM)
MIC [2]: 0.04 µg/mL (≈ 0.0538 µM)
MIC [3]: 20 µg/mL (≈ 26.9 µM)
MIC [4]: 40 µg/mL (≈ 53.8 µM)
MIC [5]: 1.2 µg/mL (≈ 1.62 µM)
MIC [6]: 1.2 µg/mL (≈ 1.62 µM)
MIC [7]: 40 µg/mL (≈ 53.8 µM)
MIC [8]: 0.6 µg/mL (≈ 0.808 µM)
MIC [9]: 0.6 µg/mL (≈ 0.808 µM)
MIC [10]: 10 µg/mL (≈ 13.5 µM)
MIC [11]: 10 µg/mL (≈ 13.5 µM)

CCCNCCO/N=C1\[C@H](C)C[C@@](C)(OC)[C@H](O[C@@H]2O[C@H](C)C[C@H](N(C)C)[C@H]2O)[C@@H](C)C(=O)[C@@H](C)C(=O)O[C@H](CC)[C@@](C)(O)[C@H](O)[C@H]1C
MIC [1]: 0.15 µg/mL (≈ 0.218 µM)
MIC [2]: 0.04 µg/mL (≈ 0.0581 µM)
MIC [3]: 40 µg/mL (≈ 58.1 µM)
MIC [4]: 40 µg/mL (≈ 58.1 µM)
MIC [5]: 0.3 µg/mL (≈ 0.436 µM)
MIC [6]: 1.2 µg/mL (≈ 1.74 µM)
MIC [7]: 40 µg/mL (≈ 58.1 µM)
MIC [8]: 0.15 µg/mL (≈ 0.218 µM)
MIC [9]: 40 µg/mL (≈ 58.1 µM)
MIC [10]: 10 µg/mL (≈ 14.5 µM)
MIC [11]: 10 µg/mL (≈ 14.5 µM)

CC[C@H]1OC(=O)[C@H](C)C(=O)[C@H](C)[C@@H](O[C@@H]2O[C@H](C)C[C@H](N(C)C)[C@H]2O)[C@](C)(OC)C[C@@H](C)C(=O)[C@H](C)[C@H]2N(CCOCc3ccccc3)C(=O)O[C@]12C
MIC [1]: 0.04 µg/mL (≈ 0.0536 µM)
MIC [2]: 0.02 µg/mL (≈ 0.0268 µM)
MIC [3]: 1.2 µg/mL (≈ 1.61 µM)
MIC [4]: 40 µg/mL (≈ 53.6 µM)
MIC [5]: 0.08 µg/mL (≈ 0.107 µM)
MIC [6]: 0.3 µg/mL (≈ 0.402 µM)
MIC [7]: 40 µg/mL (≈ 53.6 µM)
MIC [8]: 0.15 µg/mL (≈ 0.201 µM)
MIC [9]: 5 µg/mL (≈ 6.69 µM)
MIC [10]: 0.02 µg/mL (≈ 0.0268 µM)
MIC [11]: 0.6 µg/mL (≈ 0.803 µM)

CC[C@H]1OC(=O)[C@H](C)C(=O)[C@H](C)[C@@H](O[C@@H]2O[C@H](C)C[C@H](N(C)C)[C@H]2O)[C@](C)(OC)C[C@@H](C)C(=O)[C@@H](C)[C@H]2N(N)C(=O)O[C@]12C
MIC [1]: 40 µg/mL (≈ 63.7 µM)
MIC [2]: 2.5 µg/mL (≈ 3.98 µM)
MIC [3]: 40 µg/mL (≈ 63.7 µM)
MIC [4]: 40 µg/mL (≈ 63.7 µM)
MIC [5]: 40 µg/mL (≈ 63.7 µM)
MIC [6]: 40 µg/mL (≈ 63.7 µM)
MIC [7]: 40 µg/mL (≈ 63.7 µM)
MIC [8]: 40 µg/mL (≈ 63.7 µM)
MIC [9]: 40 µg/mL (≈ 63.7 µM)
MIC [10]: 5 µg/mL (≈ 7.96 µM)
MIC [11]: 40 µg/mL (≈ 63.7 µM)

CC[C@H]1OC(=O)[C@H](C)C(=O)[C@H](C)[C@@H](O[C@@H]2O[C@H](C)C[C@H](N(C)C)[C@H]2O)[C@](C)(OC)C[C@@H](C)C(=O)[C@H](C)[C@H]2N(CCCCc3ccnc4ccc(OC)cc34)C(=O)O[C@]12C
MIC [1]: 0.08 µg/mL (≈ 0.0968 µM)
MIC [2]: 0.02 µg/mL (≈ 0.0242 µM)
MIC [3]: 1.2 µg/mL (≈ 1.45 µM)
MIC [4]: 40 µg/mL (≈ 48.4 µM)
MIC [5]: 0.08 µg/mL (≈ 0.0968 µM)
MIC [6]: 0.02 µg/mL (≈ 0.0242 µM)
MIC [7]: 40 µg/mL (≈ 48.4 µM)
MIC [8]: 0.04 µg/mL (≈ 0.0484 µM)
MIC [9]: 0.6 µg/mL (≈ 0.726 µM)
MIC [10]: 0.02 µg/mL (≈ 0.0242 µM)
MIC [11]: 1.2 µg/mL (≈ 1.45 µM)

CC[C@H]1OC(=O)[C@H](C)C(=O)[C@H](C)[C@@H](O[C@@H]2O[C@H](C)C[C@H](N(C)C)[C@H]2O)[C@](C)(OC)C[C@@H](C)C(=O)[C@@H](C)[C@H]2NC(=O)O[C@@]21C
MIC [1]: 5 µg/mL (≈ 8.16 µM)
MIC [2]: 2.5 µg/mL (≈ 4.08 µM)
MIC [3]: 20 µg/mL (≈ 32.6 µM)
MIC [4]: 40 µg/mL (≈ 65.3 µM)
MIC [5]: 40 µg/mL (≈ 65.3 µM)
MIC [6]: 40 µg/mL (≈ 65.3 µM)
MIC [7]: 40 µg/mL (≈ 65.3 µM)
MIC [8]: 40 µg/mL (≈ 65.3 µM)
MIC [9]: 40 µg/mL (≈ 65.3 µM)
MIC [10]: 0.3 µg/mL (≈ 0.49 µM)
MIC [11]: 20 µg/mL (≈ 32.6 µM)

CC[C@H]1OC(=O)[C@H](C)C(=O)[C@H](C)[C@@H](O[C@@H]2O[C@H](C)C[C@H](N(C)C)[C@H]2O)[C@](C)(OC)C[C@@H](C)/C(=N\OCCN2CCC2)[C@H](C)[C@@H](O)[C@]1(C)O
MIC [1]: 0.6 µg/mL (≈ 0.875 µM)
MIC [2]: 0.04 µg/mL (≈ 0.0583 µM)
MIC [3]: 40 µg/mL (≈ 58.3 µM)
MIC [4]: 40 µg/mL (≈ 58.3 µM)
MIC [5]: 2.5 µg/mL (≈ 3.64 µM)
MIC [6]: 2.5 µg/mL (≈ 3.64 µM)
MIC [7]: 40 µg/mL (≈ 58.3 µM)
MIC [8]: 5 µg/mL (≈ 7.29 µM)
MIC [9]: 0.3 µg/mL (≈ 0.437 µM)
MIC [10]: 20 µg/mL (≈ 29.2 µM)
MIC [11]: 10 µg/mL (≈ 14.6 µM)

CC[C@H]1OC(=O)[C@H](C)C(=O)[C@H](C)[C@@H](O[C@@H]2O[C@H](C)C[C@H](N(C)C)[C@H]2O)[C@](C)(OC)C[C@@H](C)/C(=N\OCc2c(C)cc(C)cc2C)[C@H](C)[C@@H](O)[C@]1(C)O
MIC [1]: 0.3 µg/mL (≈ 0.408 µM)
MIC [2]: 0.3 µg/mL (≈ 0.408 µM)
MIC [3]: 40 µg/mL (≈ 54.4 µM)
MIC [4]: 40 µg/mL (≈ 54.4 µM)
MIC [5]: 0.6 µg/mL (≈ 0.816 µM)
MIC [6]: 5 µg/mL (≈ 6.8 µM)
MIC [7]: 10 µg/mL (≈ 13.6 µM)
MIC [8]: 0.6 µg/mL (≈ 0.816 µM)
MIC [9]: 5 µg/mL (≈ 6.8 µM)
MIC [10]: 0.04 µg/mL (≈ 0.0544 µM)
MIC [11]: 40 µg/mL (≈ 54.4 µM)

CC[C@H]1OC(=O)[C@H](C)C(=O)[C@H](C)[C@@H](O[C@@H]2O[C@H](C)C[C@H](N(C)C)[C@H]2O)[C@](C)(OC)C[C@@H](C)C(=O)[C@H](C)[C@H]2N(NCCCc3ccnc4ccc(OC)cc34)C(=O)O[C@]12C
MIC [1]: 0.04 µg/mL (≈ 0.0484 µM)
MIC [2]: 0.02 µg/mL (≈ 0.0242 µM)
MIC [3]: 1.2 µg/mL (≈ 1.45 µM)
MIC [4]: 40 µg/mL (≈ 48.4 µM)
MIC [5]: 0.08 µg/mL (≈ 0.0967 µM)
MIC [6]: 0.02 µg/mL (≈ 0.0242 µM)
MIC [7]: 40 µg/mL (≈ 48.4 µM)
MIC [8]: 0.08 µg/mL (≈ 0.0967 µM)
MIC [9]: 0.08 µg/mL (≈ 0.0967 µM)
MIC [10]: 0.02 µg/mL (≈ 0.0242 µM)
MIC [11]: 2.5 µg/mL (≈ 3.02 µM)
